We go through 35 compounds from ChEMBL document CHEMBL1131136, “4-(beta-Arylvinyl)-3-(beta-arylvinylketo)-1-ethyl-4-piperidinols and related compounds: a novel class of cytotoxic and anticancer agents” (J Med Chem, 1998).

Test [1] is filed under the species Homo sapiens. In words: Cytotoxicity evaluated against human tumor. The format is functional. Put shortly:
(§1)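 NCI panel of about 55 human tumor cell lines covering leukemia, melanoma, non-small-cell lung, colon, CNS, ovarian, renal, prostate and breast cancers, with some compounds tested on small-cell lung instead of prostate and breast.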

The subject of a further test is P388. Briefly: Cytotoxicity evaluated against P388 cells. It is filed as functional, cell-based. The following applies: Mus musculus.
Another test relates to L1210. In words: Cytotoxicity evaluated against L1210 cells. Particulars: Mus musculus. The format is functional, cell-based.
Test [2] relates to Mus musculus. In words: Percentage increase in the median time in days for the CAKI-1 treated tumor to reach a certain size compared to controls at the dose of 16.8 mg/kg. It is filed as functional. In a few lines: (§2)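 Human tumor xenografts passaged in athymic mice, tested by the NCI Developmental Therapeutics Program. %ILS is the percentage increase in median days for treated tumors to reach a set size versus untreated controls.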

Test [3] deals with Mus musculus. In words: Percentage increase in the median time in days for the COLO 205 treated tumor to reach a certain size compared to controls at the dose of 16.8 mg/kg. It is filed as functional. Put shortly:
as §2

Test [4] concerns Mus musculus. In words: Percentage increase in the median time in days for the KM12 treated tumor to reach a certain size compared to controls at the dose of 25 mg/kg. It is filed as functional. In a few lines:
as §2

In test [5] the test system is Mus musculus. In words: Optimal value of the percentage reduction of the median treated CAKI-1 tumor weight compared to the median control tumor weight at the dose of 16.8 mg/kg. The format is functional. In a few lines: (§3)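 The NCI Developmental Therapeutics Program passaged human tumor xenografts in athymic mice. % T/C is the optimal ratio of median treated to median control tumor weight. Tumor-growth delay (% ILS) was the increase in median days for treated tumors to reach a set size compared with controls.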

In test [6] the test system is Mus musculus. Briefly: Optimal value of the percentage reduction of the median treated COLO 205 tumor weight compared to the median control tumor weight at the dose of 16.8 mg/kg. It is filed as functional. In a few lines: as §3
In test [7] the test system is Mus musculus. In words: Optimal value of the percentage reduction of the median treated KM12 tumor weight compared to the median control tumor weight at the dose of 16.8 mg/kg. It is filed as functional. Put shortly:
as §3

Test [8] concerns Mus musculus. In words: Percentage increase in the median time in days for the COLO 205 treated tumor to reach a certain size compared to controls at the dose of 200 mg/kg. The format is functional. In a few lines:
as §2

Test [9] concerns Mus musculus. Briefly: Percentage increase in the median time in days for the NCI-H522 treated tumor to reach a certain size compared to controls at the dose of 80 mg/kg. It is filed as functional. In a few lines: as §2
The test system of test [10] is Mus musculus. In words: Percentage increase in the median time in days for the SW-620 treated tumor to reach a certain size compared to controls at the dose of 80 mg/kg. The format is functional. In a few lines: as §2
The subject of test [11] is Mus musculus. In words: Optimal value of the percentage reduction of the median treated COLO 205 tumor weight compared to the median control tumor weight at the dose of 200 mg/kg. The format is functional. In a few lines: as §3
Test [12] relates to Mus musculus. Briefly: Optimal value of the percentage reduction of the median treated NCI-H522 tumor weight compared to the median control tumor weight at the dose of 80 mg/kg. The format is functional. In a few lines:
as §3

Test [13] relates to Mus musculus. In words: Optimal value of the percentage reduction of the median treated SW-620 tumor weight compared to the median control tumor weight at the dose of 80 mg/kg. It is filed as functional. Put shortly: as §3
The species named for test [14] is Homo sapiens. Briefly: Cytotoxicity evaluated against human tumor. The format is functional. In a few lines: as §1

Structures are written as SMILES.

As to `CC[N+]1(C)CC[C@@](O)(c2ccc(OC)cc2)[C@H](C(=O)c2ccc(OC)cc2)C1` (stereo partly drawn), the values for the IC50 in the test filed under Homo sapiens [1] and in the test on P388 were 10.2 µM and 0.98 µM, respectively.
The corresponding values for `CC[N+]1(C)CC[C@@](O)(c2ccc(C)cc2)[C@H](C(=O)c2ccc(C)cc2)C1` (stereo partly drawn) are 50.1 µM and 2.1 µM.
Regarding `CC[N+]1(C)CC[C@@](O)(/C=C/c2ccc(C)cc2)[C@H](C(=O)/C=C/c2ccc(C)cc2)C1` (stereo partly drawn), the IC50 (as a rule, the concentration needed to halve the response being measured) in the test with L1210 is 13.8 µM; in the test with P388 it was 0.62 µM.
For the compound `O=C(/C=C/c1ccccc1)CCN1CCN(CCC(=O)/C=C/c2ccccc2)CC1`, the IC50 in the test filed under Homo sapiens [1] stood at 12 µM; in the test on L1210, 5.78 µM; with P388, 0.62 µM.
As to `CCN(CC)CCC(=O)c1ccc(C)cc1`, the IC50 was 26.3 µM in the test listed under Homo sapiens [1], 21.5 µM in the test on L1210 and 2.2 µM in the test on P388.
Consider `CCN1CC[C@@](O)(c2ccc(Cl)cc2)[C@H](C(=O)c2ccc(Cl)cc2)C1`, for which the IC50 in the test listed under Homo sapiens [1] came out at 83.2 µM; in the test with L1210, 15.7 µM; in the test with P388 it was 5.14 µM.
`O=C(CCN1CCN(CCC(=O)c2ccccc2)CC1)c1ccccc1`: the IC50 in the test on L1210 was found to be 9.71 µM; with P388, 2.84 µM.
The compound `N[C@@H](Cc1ccc(N(CCCl)CCCl)cc1)C(=O)O` came in with an IC50 in the test filed under Homo sapiens [1] of 26.3 µM.
Take `CC[N+]1(C)CC[C@@](O)(/C=C/c2ccccc2)[C@H](C(=O)/C=C/c2ccccc2)C1.[Br-]` (stereo partly drawn): the IC50 in the test listed under Homo sapiens [1] stood at 8.31 µM; in the test on P388 it was 2.27 µM. The figures for the ILS at 16.8 mg/kg with Mus musculus [2] and with Mus musculus [3] were 6% and 14%, respectively. In addition, the ILS at 25 mg/kg in the test on Mus musculus [4] was 5%. The T/C (usually the result in the treated group divided by that in the control group, in per cent) in the test on Mus musculus [5] turned out to be 43%; in the test with Mus musculus [6], 20%; in the test on Mus musculus [7] it was 45%.
`CCN1CC[C@@](O)(c2ccccc2)[C@H](C(=O)c2ccccc2)C1`: the figures for the IC50 in the test filed under Homo sapiens [1], with L1210 and with P388 were 30.2 µM, 20.1 µM and 1.07 µM, respectively.
On to `CCN1CC[C@@](O)(/C=C/c2ccccc2C)[C@H](C(=O)/C=C/c2ccccc2C)C1`, for which the IC50 in the test filed under Homo sapiens [1] was 2.46 µM; with L1210 it was 12.6 µM; in the test on P388, 1.89 µM.
As for `CCN(CC)CCC(=O)c1ccc(Cl)cc1`, the IC50 with L1210 turned out to be 36.9 µM; in the test with P388, 3.2 µM.
As to `CCN(CC)CCC(=O)c1ccccc1`, the IC50 in the test filed under Homo sapiens [1] came out at 25.1 µM; in the test with L1210, 20.3 µM; in the test with P388, 2.6 µM.
Consider `CCN(CC)CCC(=O)/C=C/c1ccc(C)cc1`, for which the IC50 with L1210 was 52.9 µM; in the test with P388, 1.1 µM.
With `CC[N+]1(C)CC[C@@](O)(c2ccc(Cl)cc2)[C@H](C(=O)c2ccc(Cl)cc2)C1` (stereo partly drawn), the results for the IC50 in the test filed under Homo sapiens [1] and with P388 were 12.9 µM and 1.5 µM, respectively.
As for `CCN1CC[C@@](O)(/C=C/c2ccccc2)[C@H](C(=O)/C=C/c2ccccc2)C1`, the IC50 in the test filed under Homo sapiens [1] is 2.75 µM; with L1210, 5.3 µM; with P388 it was 1.4 µM.
For `CCN1CC[C@@](O)(c2ccc(O)cc2)[C@H](C(=O)c2ccc(O)cc2)C1`, in that order: 20.9 µM, 9.75 µM and 1.4 µM.
In the case of `CCN1CC[C@@](O)(c2ccc(OC)cc2)[C@H](C(=O)c2ccc(OC)cc2)C1`, the IC50 in the test listed under Homo sapiens [1] amounted to 19.5 µM; in the test on L1210, 13.5 µM; in the test on P388, 4.17 µM.
As for `CC[N+]1(C)CC[C@@](O)(c2ccccc2)[C@H](C(=O)c2ccccc2)C1` (stereo partly drawn), the IC50 in the test with P388 was determined as 1.3 µM.
Consider `CCN1CC[C@@](O)(/C=C/c2ccc(C)cc2)[C@H](C(=O)/C=C/c2ccc(C)cc2)C1.Cl`, for which the values for the IC50 in the test filed under Homo sapiens [1], in the test with L1210 and in the test with P388 were 5.01 µM, 6.08 µM and 2.1 µM, respectively. In the test on Mus musculus [8], the ILS at 200 mg/kg stood at 28%. Besides, the ILS at 80 mg/kg is -2% with Mus musculus [9] and 9% in the test on Mus musculus [10]. The T/C in the test with Mus musculus [11] came to 57%; in the test on Mus musculus [12] it was 23%; in the test on Mus musculus [13], 32%.
For the compound `CC[N+]1(C)CC[C@@](O)(c2ccc(Cl)c(Cl)c2)[C@H](C(=O)c2ccc(Cl)c(Cl)c2)C1` (stereo partly drawn), the IC50 in the test filed under Homo sapiens [1] is 9.54 µM; in the test with L1210, 33.6 µM; in the test with P388, 2.3 µM.
The corresponding values for `CCN(CC)CCC(=O)c1ccc(Cl)c(Cl)c1` are 32.4 µM, 36.4 µM and 0.31 µM.
Regarding `CC[N+]1(C)CC[C@@](O)(/C=C/c2ccc(Cl)c(Cl)c2)[C@H](C(=O)/C=C/c2ccc(Cl)c(Cl)c2)C1` (stereo partly drawn), the IC50 was found to be 2.19 µM in the test listed under Homo sapiens [1], 21.4 µM with L1210 and 0.64 µM in the test on P388.
Take `CCN1CC[C@@](O)(/C=C/c2ccc(OC)cc2)[C@H](C(=O)/C=C/c2ccc(OC)cc2)C1`: the IC50 with L1210 stood at 25.6 µM; in the test with P388 it was 5 µM; in the test filed under Homo sapiens [14], 8.31 µM.
Turning to `CCN(CC)CCC(=O)/C=C/c1ccc(Cl)c(Cl)c1`, the IC50 in the test filed under Homo sapiens [1] turned out to be 3.8 µM; with L1210, 61.2 µM; in the test with P388 it was 0.39 µM.
For the compound `CCN1CC[C@@](O)(/C=C/c2ccc(Cl)c(Cl)c2)[C@H](C(=O)/C=C/c2ccc(Cl)c(Cl)c2)C1`, the IC50 was found to be 0.38 µM in the test listed under Homo sapiens [1] and 0.4 µM in the test on P388.
As to `CCN(CC)CCC(=O)/C=C/c1ccc(Cl)cc1`, the figures for the IC50 with L1210 and in the test on P388 were 41 µM and 0.3 µM, respectively.
The corresponding values for `CCN(CC)CCC(=O)/C=C/c1ccc(OC)cc1` are 44.3 µM and 0.67 µM.
For `CCN(CC)CCC(=O)/C=C/c1ccccc1`, the IC50 is 9.77 µM in the test filed under Homo sapiens [1], 25.7 µM in the test with L1210 and 1.7 µM in the test with P388.
For `CCN1CC[C@@](O)(/C=C/c2ccc(Cl)cc2)[C@H](C(=O)/C=C/c2ccc(Cl)cc2)C1`, in that order: 25.7 µM, 6.96 µM and 1.1 µM.
Regarding `CCN(CC)CC(C)(C)C(=O)/C=C/c1ccc(Cl)cc1`, the IC50 in the test on L1210 is 6.39 µM; in the test with P388 it was 2.2 µM.
On to `CCN1CC[C@@](O)(c2ccc(C)cc2)[C@H](C(=O)c2ccc(C)cc2)C1`, for which the IC50 in the test listed under Homo sapiens [1] amounted to 25.1 µM; in the test on L1210, 38.2 µM; in the test on P388, 8.6 µM.
As for `CCN1CC[C@@](O)(/C=C/c2ccc(C)cc2C)[C@H](C(=O)/C=C/c2ccc(C)cc2C)C1`, the results for the IC50 in the test on L1210 and with P388 were 20.9 µM and 2.59 µM, respectively.
Regarding `CCN1CC[C@@](O)(c2ccc(Cl)c(Cl)c2)[C@H](C(=O)c2ccc(Cl)c(Cl)c2)C1`, the IC50 worked out at 16.6 µM in the test listed under Homo sapiens [1] and 3.11 µM with P388.
Consider `CCN(CC)CCC(=O)c1ccc(OC)cc1`, for which the values for the IC50 in the test on L1210 and in the test on P388 were 43.8 µM and 1.6 µM, respectively.
